Experimental data reported in ChEMBL document CHEMBL2385013, “7-Phenyl-imidazoquinolin-4(5H)-one derivatives as selective and orally available mPGES-1 inhibitors” (Bioorg Med Chem, 2013).
In brackets after ≈: the same amount, converted by molar mass.

How the values were obtained:
[1] = Solubility of the compound in FaSSIF; assay type: physicochemical
[2] = Permeability of the compound at pH 5 by PAMPA; assay type: ADME; conditions: read-out: permeability
In short: (§1)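 Compound was incubated for 4 h between a donor compartment (System Solution, pH 5.0 or 7.4) and an acceptor sink buffer. The distribution was read by UV absorption, and effective permeability coefficients were calculated by a published method.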

[3] = Permeability of the compound at pH 7.4 by PAMPA; assay type: ADME; conditions: read-out: permeability; in short: as §1
[4] = Oral bioavailability in rat at 10 mg/kg; assay type: ADME, organism-based; conditions: in vivo
In short: (§2)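 Fasted male rats (n = 3) were given 1 mg/kg iv in 5% glucose/0.1 M HCl = 9/1, or 10 mg/kg po as a suspension in 0.5% methyl cellulose. Jugular vein blood was drawn into heparinized syringes at iv pre-dose, 5, 15, 30 min, 1, 2, 4, 6 and 24 h, or at po 15 and 30 min, 1, 2, 4, 6 and 24 h. Plasma was analysed for parent compound. BA = (AUCpo/Dpo)/(AUCiv/Div) × 100.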

[5] = AUC in rat at 10 mg/kg, po; assay type: ADME, organism-based; set-up: dose 10 mg/kg, route oral; conditions: plasma; in short: as §2
[6] = Cmax in rat at 10 mg/kg, po; assay type: ADME, organism-based; set-up: dose 10 mg/kg, route oral; conditions: in vivo; in short: as §2
[7] = AUC in rat at 1 mg/kg, iv; assay type: ADME, organism-based; set-up: dose 1 mg/kg, route intravenous; conditions: plasma; in short: as §2
[8] = Volume of distribution at steady state in rat at 1 mg/kg, iv; assay type: ADME, organism-based; set-up: dose 1 mg/kg, route intravenous; conditions: in vivo, read-out: Vdss; in short: as §2

Structure (SMILES)	solubility [1] [µg/mL]	Papp [2] [×10⁻⁶ cm/s]	Papp [3] [×10⁻⁶ cm/s]	bioavailability [4] [%]	AUC [5] [ng·h/mL]	Cmax [6] [ng/mL]	AUC [7] [ng·h/mL]	Vd [8] [L/kg]
O=c1[nH]c2cc(Br)ccc2c2[nH]c(-c3ccccc3Cl)nc12	0.9 (≈ 2.4 µM)	> 30	26					
O=c1[nH]c2cc(-c3cccc(Cl)c3)ccc2c2nc(-c3c(F)cccc3Cl)[nH]c12	0.5 (≈ 1.18 µM)	29	> 30					
O=c1[nH]c2cc(-c3ccccc3)ccc2c2nc(-c3c(F)cccc3Cl)[nH]c12	1 (≈ 2.57 µM)	30	> 30	19	1400	472	728	1.4
O=c1[nH]c2cc(-c3ccccc3)ccc2c2nc(-c3ccccc3Cl)[nH]c12	1 (≈ 2.69 µM)	> 30	> 30					
